ChEMBL document CHEMBL4364256, “Design, synthesis and biological evaluation of antimicrobial diarylimine and -amine compounds targeting the interaction between the bacterial NusB and NusE proteins” (Eur J Med Chem, 2019)
≈ marks a conversion by molar mass, not a printed value. Calls of active or inactive are those of the source. The calls are words filed in the database; no cut-off is given here.

Legend:
[1] = Therapeutic index, ratio of CC50 for human A549 cells to 1/2 times MIC for Staphylococcus aureus ATCC 25923; type: toxicity; conditions: read-out: TI
[2] = system: Enterococcus casseliflavus; assay: Antimicrobial activity against Enterococcus casseliflavus ATCC 25788 incubated for 20 hrs by microdilution method; type: functional
How it was run: (§1)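 Broth microdilution MIC testing done following CLSI guidelines.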

Staphylococcus aureus [3] = assay: Antimicrobial activity against CA-methicillin-resistant Staphylococcus aureus W47 ST30 incubated for 20 hrs by microdilution method; type: functional
How it was run: (§2)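 MIC determined by microdilution following Clinical & Laboratory Standards Institute (CLSI) guidelines, read in µg/mL, against a panel of hospital- and community-acquired MRSA strains.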

Staphylococcus aureus [4] = assay: Antimicrobial activity against Staphylococcus aureus HA W235 ST5 incubated for 20 hrs by microdilution method; type: functional; how it was run: as §2
Staphylococcus aureus [5] = assay: Antimicrobial activity against Staphylococcus aureus ATCC BAA44 incubated for 20 hrs by microdilution method; type: functional; how it was run: as §2
Staphylococcus aureus [6] = assay: Antimicrobial activity against CA-methicillin-resistant Staphylococcus aureus W46 ST59 incubated for 20 hrs by microdilution method; conditions: W46 ST59, 20 h
Streptococcus pneumoniae = assay: Antimicrobial activity against Streptococcus pneumoniae ATCC 49619 incubated for 20 hrs by microdilution method; type: functional; how it was run: as §1
[7] = Cytotoxicity against human HaCaT cells assessed as reduction in cell viability after 48 to 72 hrs by MTT assay; type: cell-based
Staphylococcus aureus [8] = assay: Antimicrobial activity against Staphylococcus aureus USA300/ST8 incubated for 20 hrs by microdilution method; conditions: USA300 ST8, 20 h
[9] = system: Staphylococcus epidermidis; assay: Antimicrobial activity against Staphylococcus epidermidis ATCC 12228 incubated for 20 hrs by microdilution method; type: functional; how it was run: as §1
Staphylococcus aureus [10] = assay: Antimicrobial activity against CA-methicillin-resistant Staphylococcus aureus W48 ST217 incubated for 20 hrs by microdilution method; conditions: W48 ST217, 20 h
Staphylococcus aureus [11] = assay: Antimicrobial activity against CA-methicillin-resistant Staphylococcus aureus W4 ST338 incubated for 20 hrs by microdilution method; type: functional; how it was run: as §2
Pseudomonas aeruginosa = assay: Antimicrobial activity against Pseudomonas aeruginosa ATCC 27853 incubated for 20 hrs by microdilution method; type: functional; how it was run: as §1
Acinetobacter baumannii = assay: Antimicrobial activity against Acinetobacter baumannii ATCC 19606 incubated for 20 hrs by microdilution method; type: functional; how it was run: as §1
Enterococcus faecium = assay: Antimicrobial activity against Enterococcus faecium ATCC 19433 incubated for 20 hrs by microdilution method; type: functional; how it was run: as §1
[12] = (§3) Antimicrobial activity against Staphylococcus saprophyticus ATCC 15305 incubated for 20 hrs by microdilution method; type: functional, Staphylococcus saprophyticus subsp. saprophyticus; conditions: ATCC 15305, 20 h; how it was run: as §1
Staphylococcus aureus [13] = assay: Antimicrobial activity against Staphylococcus aureus ST22 11B086169 incubated for 20 hrs by microdilution method; type: functional; how it was run: as §2
Streptococcus pyogenes = assay: Antimicrobial activity against Streptococcus pyogenes ATCC 19615 incubated for 20 hrs by microdilution method; type: functional; how it was run: as §1
Staphylococcus aureus [14] = assay: microbe, parasite or virus in culture; conditions: ATCC 25923, 20 h
[15] = microbe, parasite or virus in culture; conditions: Enterobacter cloacae, ATCC 13047, 20 h
Staphylococcus aureus [16] = assay: Antimicrobial activity against CA-methicillin-resistant Staphylococcus aureus W45 ST59 incubated for 20 hrs by microdilution method; conditions: W45 ST59, 20 h
[17] = Cytotoxicity against human A549 cells assessed as reduction in cell viability after 48 to 72 hrs by MTT assay; type: cell-based
Streptococcus agalactiae = assay: Antimicrobial activity against Streptococcus agalactiae ATCC 12386 incubated for 20 hrs by microdilution method; type: functional; how it was run: as §1
Staphylococcus aureus [18] = assay: Antimicrobial activity against Staphylococcus aureus ATCC BAA43 incubated for 20 hrs by microdilution method; type: functional; how it was run: as §2
Staphylococcus aureus [19] = assay: Antimicrobial activity against Staphylococcus aureus ST239 incubated for 20 hrs by microdilution method; type: functional; how it was run: as §2
Staphylococcus aureus [20] = assay: Antimicrobial activity against Staphylococcus aureus HA W231 ST45 incubated for 20 hrs by microdilution method; type: functional; how it was run: as §2
[21] = Therapeutic index, ratio of CC50 for human HaCaT cells to 1/2 times MIC for Staphylococcus aureus ATCC 25923; type: toxicity; conditions: read-out: TI
Bacillus subtilis = assay: Inhibition of N-terminal LgBiT-fused Bacillus subtilis NusB expressed in Escherichia coli BL21(DE3)pLysS interaction with C- terminal SmBiT-fused Bacillus subtilis NusE expressed in Escherichia coli BL21(DE3)pLysS at 100 uM preincubated for 10 mins followed by NusE addition and measured after 10 mins by nano-glo luciferase assay relative to control
How it was run: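 NusB and NusE were mixed 1:1 at 1 µM in PBS, with compound at 100 µM. The read-out was percent inhibition of the NusB-NusE interaction.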

Staphylococcus aureus [22] = assay: microbe, parasite or virus in culture; conditions: ATCC 29213, 20 h
Staphylococcus aureus [23] = assay: Growth inhibition of Staphylococcus aureus ATCC 25923 at 1/4 times MIC preincubated for 24 hrs followed by replating on agar plate and measured after overnight incubation by time-kill assay; type: functional, organism-based
Staphylococcus aureus [24] = assay: Bacteriostatic activity against Staphylococcus aureus ATCC 25923 at 1 to 4 times MIC preincubated for up to 24 hrs followed by replating on agar plate measured after overnight incubation by time-kill assay; type: functional, organism-based
Bacteria = assay: Binding affinity to bacterial NusB assessed as change in chiral structure at 2 ug/ml by circular dichroism spectroscopic analysis
How it was run: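 Circular dichroism spectra were recorded on NusB at 2.0 µg/mL in neutral phosphate buffer, alone and after mixing with compound at a 1:1 ratio. Binding was read as a change in the spectrum.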

[25] = system: Staphylococcus saprophyticus subsp. saprophyticus; assay: as §3; type: functional; how it was run: as §1
[26] = ATCC 19606 = CIP 70.34 = JCM 6841, 20 h

| Compound | selectivity ratio [1] | MIC ([2]; ATCC 25788, 20 h) [µg/mL] | MIC (Staphylococcus aureus [3]; W47 ST30, 20 h) [µg/mL] | MIC (Staphylococcus aureus [4]; HA W235 ST5, 20 h) [µg/mL] | MIC (Staphylococcus aureus [5]; ATCC BAA44, 20 h) [µg/mL] | MIC (Staphylococcus aureus [6]) [µg/mL] | MIC (Streptococcus pneumoniae; ATCC 49619, 20 h) [µg/mL] | CC50 [7] [µM] | MIC (Staphylococcus aureus [8]) [µg/mL] | MIC ([9]; ATCC 12228, 20 h) [µg/mL] | MIC (Staphylococcus aureus [10]) [µg/mL] | MIC (Staphylococcus aureus [11]; W4 ST338, 20 h) [µg/mL] | MIC (Pseudomonas aeruginosa; ATCC 27853, 20 h) [µg/mL] | MIC (Acinetobacter baumannii; [26]) [µg/mL] | MIC (Enterococcus faecium; ATCC 19433, 20 h) [µg/mL] | MIC [12] [µg/mL] | MIC (Staphylococcus aureus [14]) [µg/mL] | MIC [15] [µg/mL] | inhibition (Bacillus subtilis) [%] | MIC (Staphylococcus aureus [22]) [µg/mL] | also measured |
| --- | --- | --- | --- | --- | --- | --- | --- | --- | --- | --- | --- | --- | --- | --- | --- | --- | --- | --- | --- | --- | --- |
| O=[N+]([O-])c1ccc(O)c(CNc2ccccc2C(F)(F)F)c1 | 6 | 64 (≈ 205 µM) | 4 (≈ 12.8 µM) | 2 (≈ 6.41 µM) | 4 (≈ 12.8 µM) | 2 (≈ 6.41 µM) | 8 (≈ 25.6 µM) | 18.3 | 2 (≈ 6.41 µM) | 2 (≈ 6.41 µM) | 2 (≈ 6.41 µM) | 2 (≈ 6.41 µM) | > 256 | 128 (≈ 410 µM) | 8 (≈ 25.6 µM) | 4 (≈ 12.8 µM) | 2 (≈ 6.41 µM) | 256 (≈ 820 µM) | 61.5 | 2 (≈ 6.41 µM) | MIC (Staphylococcus aureus [13]; ST22 11B086169, 20 h): 4 µg/mL (≈ 12.8 µM); MIC (Streptococcus pyogenes; ATCC 19615, 20 h): 16 µg/mL (≈ 51.2 µM); MIC (Staphylococcus aureus [16]): 4 µg/mL (≈ 12.8 µM); CC50 [17]: 20 µM; MIC (Streptococcus agalactiae; ATCC 12386, 20 h): 16 µg/mL (≈ 51.2 µM); MIC (Staphylococcus aureus [18]; ATCC BAA43, 20 h): 4 µg/mL (≈ 12.8 µM); MIC (Staphylococcus aureus [19]; CN79, 20 h): 4 µg/mL (≈ 12.8 µM); MIC (Staphylococcus aureus [20]; HA W231 ST45, 20 h): 4 µg/mL (≈ 12.8 µM); selectivity ratio [21]: 6 |
| C#Cc1cccc(/N=C/c2cc([N+](=O)[O-])ccc2O)c1 | – | – | – | – | – | – | 16 (≈ 60.1 µM) | – | – | – | – | – | > 256 | 64 (≈ 240 µM) | > 256 | – | 8 (≈ 30 µM) | > 256 | 85.3 | 16 (≈ 60.1 µM) | growth inhibition (GI) (Staphylococcus aureus [23]): Active; Activity (Staphylococcus aureus [24]): Active |
| CC(C)(C)c1ccccc1NCc1cc([N+](=O)[O-])ccc1O | 8 | 16 (≈ 53.3 µM) | 2 (≈ 6.66 µM) | 2 (≈ 6.66 µM) | 2 (≈ 6.66 µM) | 2 (≈ 6.66 µM) | 2 to 8 (≈ 6.66 to 26.6 µM) | 15.1 | 2 (≈ 6.66 µM) | 1 (≈ 3.33 µM) | 2 (≈ 6.66 µM) | 2 (≈ 6.66 µM) | > 256 | > 256 | 8 (≈ 26.6 µM) | 2 (≈ 6.66 µM) | 1 (≈ 3.33 µM) | > 256 | 72.2 | 4 (≈ 13.3 µM) | MIC (Staphylococcus aureus [13]; ST22 11B086169, 20 h): 2 µg/mL (≈ 6.66 µM); MIC (Streptococcus pyogenes; ATCC 19615, 20 h): 8 µg/mL (≈ 26.6 µM); MIC (Staphylococcus aureus [16]): 2 µg/mL (≈ 6.66 µM); CC50 [17]: 13.4 µM; MIC (Streptococcus agalactiae; ATCC 12386, 20 h): 8 µg/mL (≈ 26.6 µM); MIC (Staphylococcus aureus [18]; ATCC BAA43, 20 h): 2 µg/mL (≈ 6.66 µM); MIC (Staphylococcus aureus [19]; CN79, 20 h): 2 µg/mL (≈ 6.66 µM); MIC (Staphylococcus aureus [20]; HA W231 ST45, 20 h): 2 µg/mL (≈ 6.66 µM); selectivity ratio [21]: 9; Activity (Bacteria): Active |
| GENTAMICIN | – | – | – | – | – | – | – | – | – | – | – | – | – | – | – | – | – | – | – | – | MIC [2]: 4 µg/mL; MIC (Staphylococcus aureus [3]): 0.25 µg/mL; MIC (Staphylococcus aureus [4]): > 256 µg/mL; MIC (Staphylococcus aureus [5]): > 256 µg/mL; MIC (Streptococcus pneumoniae): 32 µg/mL; MIC [9]: 0.125 µg/mL; MIC (Staphylococcus aureus [11]): 0.25 µg/mL; MIC (Pseudomonas aeruginosa): 2 µg/mL; MIC (Acinetobacter baumannii; ATCC 19606 = CIP 70.34 = JCM 6841): 32 µg/mL; MIC (Enterococcus faecium): 16 µg/mL; MIC [25]: 0.0625 µg/mL; MIC (Staphylococcus aureus [13]): 0.25 µg/mL; MIC (Streptococcus pyogenes): 8 µg/mL; MIC (Streptococcus agalactiae): 32 µg/mL; MIC (Staphylococcus aureus [18]): > 256 µg/mL; MIC (Staphylococcus aureus [19]; CN79): > 256 µg/mL; MIC (Staphylococcus aureus [20]): 16 µg/mL |
| CC(C)(C)c1cccc(NCc2cc([N+](=O)[O-])ccc2O)c1 | 6 | 32 (≈ 107 µM) | 4 (≈ 13.3 µM) | 4 (≈ 13.3 µM) | 8 (≈ 26.6 µM) | 8 (≈ 26.6 µM) | 8 (≈ 26.6 µM) | 20.2 | 8 (≈ 26.6 µM) | 16 (≈ 53.3 µM) | 4 (≈ 13.3 µM) | 4 (≈ 13.3 µM) | > 256 | > 256 | 32 (≈ 107 µM) | 1 (≈ 3.33 µM) | 2 (≈ 6.66 µM) | > 256 | 39.5 | 4 (≈ 13.3 µM) | MIC (Staphylococcus aureus [13]; ST22 11B086169, 20 h): 8 µg/mL (≈ 26.6 µM); MIC (Streptococcus pyogenes; ATCC 19615, 20 h): 16 µg/mL (≈ 53.3 µM); MIC (Staphylococcus aureus [16]): 8 µg/mL (≈ 26.6 µM); CC50 [17]: 18.3 µM; MIC (Streptococcus agalactiae; ATCC 12386, 20 h): 16 µg/mL (≈ 53.3 µM); MIC (Staphylococcus aureus [18]; ATCC BAA43, 20 h): 2 µg/mL (≈ 6.66 µM); MIC (Staphylococcus aureus [19]; CN79, 20 h): 8 µg/mL (≈ 26.6 µM); MIC (Staphylococcus aureus [20]; HA W231 ST45, 20 h): 8 µg/mL (≈ 26.6 µM); selectivity ratio [21]: 6 |
